Measurements gathered from unrelated publications.
Compare with care: the assays were run in different laboratories.
Target: Serine/threonine-protein kinase D3 (PRKD3, Homo sapiens, UniProt O94806)
Residues used in one study (O94806 1-890): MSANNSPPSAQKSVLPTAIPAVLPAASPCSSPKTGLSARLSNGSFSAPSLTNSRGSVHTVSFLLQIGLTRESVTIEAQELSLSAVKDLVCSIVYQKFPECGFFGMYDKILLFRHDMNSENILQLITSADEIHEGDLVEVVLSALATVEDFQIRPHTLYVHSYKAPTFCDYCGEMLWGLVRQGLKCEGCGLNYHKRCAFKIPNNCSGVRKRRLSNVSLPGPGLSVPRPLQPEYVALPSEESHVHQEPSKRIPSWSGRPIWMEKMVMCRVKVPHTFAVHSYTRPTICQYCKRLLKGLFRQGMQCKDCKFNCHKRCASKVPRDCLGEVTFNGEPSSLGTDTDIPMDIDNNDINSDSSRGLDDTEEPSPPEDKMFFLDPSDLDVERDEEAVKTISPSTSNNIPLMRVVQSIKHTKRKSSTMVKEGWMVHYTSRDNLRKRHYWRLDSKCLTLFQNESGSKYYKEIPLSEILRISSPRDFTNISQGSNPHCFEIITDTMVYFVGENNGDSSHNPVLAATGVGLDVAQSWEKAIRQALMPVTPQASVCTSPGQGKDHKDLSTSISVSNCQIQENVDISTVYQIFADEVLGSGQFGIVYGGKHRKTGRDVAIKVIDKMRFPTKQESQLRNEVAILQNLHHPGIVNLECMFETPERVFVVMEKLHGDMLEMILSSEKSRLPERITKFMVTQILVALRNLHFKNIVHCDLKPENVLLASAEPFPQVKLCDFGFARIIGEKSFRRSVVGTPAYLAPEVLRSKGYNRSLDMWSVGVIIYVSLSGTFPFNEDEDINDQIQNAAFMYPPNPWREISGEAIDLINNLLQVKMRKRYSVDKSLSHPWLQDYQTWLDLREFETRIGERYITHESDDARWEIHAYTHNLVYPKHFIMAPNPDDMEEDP

| Structure (SMILES) | assay | system | conditions | measurement | value |
| --- | --- | --- | --- | --- | --- |
| CCOc1cc(-c2nncn2C)ccc1Nc1ncc2cc(C)nc(NCC(C)(C)C)c2n1 | enzyme activity, inhibitor, FRET |  | 1 µM | inhibition | < 15% |
| N#CC1c2c([nH]c3c(Cl)c(Cl)ccc23)C(=O)NC12CCCCC2 (racemic) | thermal stability, DSF |  | 10 µM | ΔTm | 0.9 °C |
| CC/C(=N\NC(=O)NCc1cccc(O)c1)c1ccc(O)c(C)c1O | enzyme activity, inhibitor |  | 0.1 µM | inhibition | 2.2% |
| CN(C)CC#Cc1ccc(OCCCc2sc(N3CCc4cccc(C(=O)Nc5nc6ccccc6s5)c4C3)nc2C(=O)O)c(F)c1 | cell-free assay, competition with immobilised ligand |  | 1 µM | remaining binding | 93% |
| CN1CCC2(CC1)NC(=O)c1c(c3ccc(Cl)c(Cl)c3n1C)C2C#N (racemic) | thermal stability, DSF |  | 10 µM | ΔTm | 2 °C |
| CNc1cc(Oc2cc(C(=O)Nc3cc(N4CCN(C)CC4)cc(C(F)(F)F)c3)ccc2C)ncn1 | target engagement in cells, inhibitor, chemoproteomics | Huh-7 | 1 µM | inhibition | -19.8% |
| Cn1c2c(Cl)c(Cl)ccc2c2cc(N)[nH]c(=O)c21 | thermal stability, DSF |  | 10 µM | ΔTm | 1 °C |
| Cc1ccc(C(=O)Nc2ccc(CN3CCN(C)CC3)c(C(F)(F)F)c2)cc1C#Cc1cnc2cccnn12 | enzyme activity, inhibitor |  | 23.5 nM | remaining activity | 100% |
| Cc1nc(Cc2cccc(C(F)(F)F)c2)sc1-c1ccc(C(N)=O)nc1 | cell-free assay, competition with immobilised ligand |  | 1 µM | remaining binding | 97% |
| Cc1sc(C(=O)NC2COC2)cc1-n1cc(NC(=O)Nc2c(F)cccc2Cl)cn1 | enzyme activity, inhibitor |  | 10 µM | remaining activity | 105% |
| CCCCNc1ncc2c(-c3ccc(F)cc3)nn(C[C@H]3CC[C@H](N)CC3)c2n1 | target engagement in cells, inhibitor, chemoproteomics |  | 20 mM | inhibition | 48.7% |
| COCCOc1nc(-c2ccc(Cl)nc2)nc2c1CN(C(=O)c1ncn3ccccc13)CC2 | cell-free assay, competition with immobilised ligand |  | 0.1 µM | remaining binding | 94% |
| COc1cc2ncnc(Nc3ccc(Oc4ccccc4)cc3C)c2cc1OC | enzyme activity, inhibitor |  | 1 µM | inhibition | 10% |
| COc1cc(Cl)c(C(=O)N[C@@H](CN[C@H]2CC[C@@H](N)CC2)Cc2ccc(C#N)cc2)cc1-c1ccc(CN[C@H](C)c2ccc(C)cc2)o1 | enzyme activity, inhibitor |  | 1 µM | remaining activity | 93% |
| CC(C)CC(=O)N1CCc2nc(-c3ccc(Br)cc3)nc(N(C)Cc3ccccc3)c2C1 | cell-free assay, competition with immobilised ligand |  | 0.1 µM | remaining binding | 100% |
| CN1CC(Oc2cnc(C#N)cc2-c2ccn3nc(NC(=O)C4CC4)cc3c2)C1 | enzyme activity, inhibitor |  | 1 µM | inhibition | -13% |
| CO[C@@H](C)c1c(Nc2ccc([C@@H](N(C)C(=O)C3CCS(=O)(=O)CC3)C(F)(F)F)cc2)cnc2cc(Cl)nn12 | cell-free assay, competition with immobilised ligand |  | 1 µM | remaining binding | 93% |
| COc1cc2c(Nc3ccc(Br)cc3F)ncnc2cc1OCC1CCN(C)CC1 | cell-free assay |  | 0.5 µM | remaining signal | 91.7% |
| CC(C)(C)c1nc2c(s1)c1nc(N)ncc1c1ccc(NS(=O)(=O)c3c(F)cccc3F)c(F)c12 | enzyme activity, inhibitor, radiometric |  | 1 µM | remaining activity | 98% |
| O=C(Nc1ccc(Oc2ccc(F)cc2)cc1)N1CCc2ncccc2[C@H]1c1ccc(F)cc1 | cell-free assay, competition with immobilised ligand |  | 1 µM | remaining binding | 98% |
| N#CCCc1ccc2c(c1)-c1[nH]c3ccc([N+](=O)[O-])cc3c1CC(=O)N2 | cell-free assay |  | 0.5 µM | remaining signal | 84% |
| CNC(=O)Nc1ccc2c(c1)CC[C@@]21OC(=O)N(CC(=O)N(Cc2ccc(F)cc2)[C@@H](C)C(F)(F)F)C1=O | cell-free assay, competition with immobilised ligand |  | 1 µM | remaining binding | 100% |
| Cn1c2c(c3ccc(Cl)c(Cl)c31)C(C#N)C(C)(C)NC2=O (stereo not drawn) | thermal stability, DSF |  | 10 µM | ΔTm | 1.9 °C |
| COc1cc2ncnc(Nc3ccc(F)c(Cl)c3)c2cc1OCCCN1CCOCC1 | cell-free assay |  | 0.5 µM | remaining signal | 76.3% |
